Test results published in ChEMBL document CHEMBL3871278, “Isolation of Coralmycins A and B, Potent Anti-Gram Negative Compounds from the Myxobacteria Corallococcus coralloides M23” (J Nat Prod, 2016).
In brackets after ≈: the same amount, converted by molar mass. Structures can show the parent of a compound that is named as a salt.

What was measured:
Staphylococcus aureus [1] = experiment: Antibacterial activity against Staphylococcus aureus RN4220 after 24 hrs by broth microdilution method; format: functional; details: RN4220, 24 h
Summary of the method: (§1)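 Broth microdilution with triplicate serial 2-fold dilutions; inoculum 10^5 cells/mL at 0.2 mL/well. Strains were grown to mid-log phase and diluted 1000-fold. Media: Mueller-Hinton broth for most strains, nutrient broth for A. baumannii, Todd-Hewitt for S. pneumoniae. DMSO was at most 0.05% final. After 24 h at 37 °C, MIC = lowest concentration completely inhibiting growth, read by A650.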

Enterococcus faecalis = experiment: Antibacterial activity against Enterococcus faecalis KCTC 5191 after 24 hrs by broth microdilution method; format: functional; details: KCTC 5191, 24 h; summary of the method: as §1
Escherichia coli [2] = experiment: Antibacterial activity against Escherichia coli KCTC 1682 after 24 hrs by broth microdilution method; format: functional; details: KCTC 1682, 24 h; summary of the method: as §1
Acinetobacter baumannii = experiment: Antibacterial activity against Acinetobacter baumannii KCTC 2508 after 24 hrs by broth microdilution method; format: functional; details: KCTC 2508, 24 h; summary of the method: as §1
Pseudomonas aeruginosa = experiment: Antibacterial activity against Pseudomonas aeruginosa KCTC 2004 after 24 hrs by broth microdilution method; format: functional; details: KCTC 2004, 24 h; summary of the method: as §1
[3] = Cytotoxicity against human MCF10A cells assessed as cell growth inhibition at 50 ug/ml after 48 hrs by SRB assay; format: toxicity, cell-based; details: mcf-10a
Summary of the method: (§2)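 Single-concentration test at 50 μg/mL for 48 h. HepG2, MRC-9 or MCF10A cells (under passage 20) were grown in RPMI 1640 with 10% newborn calf serum and seeded at 1 × 10^4 cells/well one day before treatment. Growth inhibition was read by sulforhodamine B assay.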

Staphylococcus aureus [4] = experiment: Antibacterial activity against methicillin-resistant Staphylococcus aureus CCARM 3167 after 24 hrs by broth microdilution method; format: functional; details: CCARM 3167, 24 h
Summary of the method: (§3)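 Strains grown to mid-log phase in Mueller-Hinton broth, diluted 1000-fold; 10^5 cells/mL in Mueller-Hinton broth exposed to serial 2-fold dilutions of compound from DMSO stocks (final DMSO ≤0.05%; 0.05% DMSO vehicle control; ciprofloxacin comparator). Incubated 24 h at 37 °C; growth read by absorbance at 650 nm. MIC = lowest concentration completely inhibiting growth, in triplicate.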

[5] = Cytotoxicity against human HepG2 cells assessed as cell growth inhibition at 50 ug/ml after 48 hrs by SRB assay; format: toxicity, cell-based; details: hepg2, 48 h; summary of the method: as §2
Staphylococcus aureus [6] = experiment: Antibacterial activity against methicillin-resistant Staphylococcus aureus CCARM 3506 after 24 hrs by broth microdilution method; format: functional; details: CCARM 3506, 24 h; summary of the method: as §3
[7] = Cytotoxicity against human MRC9 cells assessed as cell growth inhibition at 50 ug/ml after 48 hrs by SRB assay; format: toxicity, cell-based; details: mrc9, 48 h; summary of the method: as §2
Escherichia coli [8] = experiment: Antibacterial activity against Escherichia coli CCARM 1356 after 24 hrs by broth microdilution method; format: functional; details: CCARM 1356, 24 h; summary of the method: as §1
Streptococcus pneumoniae = experiment: Antibacterial activity against Streptococcus pneumoniae KCTC 5412 after 24 hrs by broth microdilution method; format: functional; details: KCTC 5412, 24 h; summary of the method: as §1
Klebsiella pneumoniae = experiment: Antibacterial activity against Klebsiella pneumoniae KCTC 22057 after 24 hrs by broth microdilution method; format: functional; details: KCTC 22057, 24 h; summary of the method: as §1
Staphylococcus aureus [9] = experiment: Antibacterial activity against quinolone-resistant Staphylococcus aureus CCARM 3505 after 24 hrs by broth microdilution method; format: functional; details: CCARM 3505, 24 h; summary of the method: as §3
Staphylococcus aureus [10] = experiment: Antibacterial activity against quinolone-resistant Staphylococcus aureus CCARM 3519 after 24 hrs by broth microdilution method; format: functional; details: CCARM 3519, 24 h; summary of the method: as §3
[11] = Cytotoxicity against human MRC9 cells assessed as cell growth inhibition after 48 hrs by SRB assay; format: toxicity, cell-based
Summary of the method: (§4)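 HepG2, MRC-9 or MCF10A cells (under passage 20) were grown in RPMI 1640 with 10% newborn calf serum and seeded at 1 × 10^4 cells/well one day before treatment. Compounds were applied at various concentrations for 48 h. Viability was measured by sulforhodamine B staining, and GI50 was calculated from the dose-response.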

[12] = Cytotoxicity against human HepG2 cells assessed as cell growth inhibition after 48 hrs by SRB assay; format: toxicity, cell-based; summary of the method: as §4
[13] = Cytotoxicity against human MCF10A cells assessed as cell growth inhibition after 48 hrs by SRB assay; format: toxicity, cell-based, MCF-10A; summary of the method: as §4

SMILES | MIC (Staphylococcus aureus [1]) [µg/mL] | MIC (Enterococcus faecalis) [µg/mL] | MIC (Escherichia coli [2]) [µg/mL] | MIC (Acinetobacter baumannii) [µg/mL] | MIC (Pseudomonas aeruginosa) [µg/mL] | Activity [3] | MIC (Staphylococcus aureus [4]) [µg/mL] | Activity [5] | MIC (Staphylococcus aureus [6]) [µg/mL] | Activity [7] | MIC (Escherichia coli [8]) [µg/mL] | MIC (Streptococcus pneumoniae) [µg/mL] | MIC (Klebsiella pneumoniae) [µg/mL] | MIC (Staphylococcus aureus [9]) [µg/mL] | MIC (Staphylococcus aureus [10]) [µg/mL] | GI50 at 48 h [11] [µg/mL] | GI50 at 48 h [12] [µg/mL] | GI50 at 48 h [13] [µg/mL]
CO[C@@H](C(N)=O)[C@H](NC(=O)c1ccc(NC(=O)c2ccc([N+](=O)[O-])cc2)cc1)C(=O)Nc1ccc(C(=O)Nc2ccc(C(=O)Nc3ccc(C(=O)O)cc3OC(C)C)c(O)c2OC(C)C)cc1 | 0.063 (≈ 0.0685 µM) | 0.125 (≈ 0.136 µM) | 0.5 (≈ 0.544 µM) | 0.25 (≈ 0.272 µM) | 8 (≈ 8.7 µM) | Non-Toxic | 0.125 (≈ 0.136 µM) | Non-Toxic | 0.125 (≈ 0.136 µM) | Non-Toxic | 1 (≈ 1.09 µM) | 2 (≈ 2.17 µM) | 8 (≈ 8.7 µM) | 1 (≈ 1.09 µM) | 2 (≈ 2.17 µM) |  |  | 
COc1cccc2c1C(=O)c1c(O)c3c(c(O)c1C2=O)C[C@@](O)(C(=O)CO)C[C@@H]3O[C@H]1C[C@H](N)[C@H](O)[C@H](C)O1 [DOXORUBICIN HYDROCHLORIDE] |  |  |  |  |  |  |  |  |  |  |  |  |  |  |  | 0.04 to 0.08 | 0.04 to 0.08 | 0.04 to 0.08
CO[C@@H](C(N)=O)[C@H](NC(=O)c1ccc(NC(=O)c2ccc([N+](=O)[O-])cc2)cc1)C(=O)Nc1ccc(C(=O)Nc2ccc(C(=O)Nc3ccc(C(=O)O)c(O)c3OC(C)C)c(O)c2OC(C)C)cc1 | 0.015 (≈ 0.016 µM) | 0.03 (≈ 0.0321 µM) | 0.125 (≈ 0.134 µM) | 0.125 (≈ 0.134 µM) | 4 (≈ 4.27 µM) |  | 0.015 (≈ 0.016 µM) |  | 0.015 (≈ 0.016 µM) |  | 0.125 (≈ 0.134 µM) | 0.25 (≈ 0.267 µM) | 2 (≈ 2.14 µM) | 0.125 (≈ 0.134 µM) | 0.25 (≈ 0.267 µM) |  |  | 
CO[C@H](C(=O)O)[C@H](NC(=O)c1ccc(NC(=O)c2ccc([N+](=O)[O-])cc2)cc1)C(=O)Nc1ccc(C(=O)Nc2ccc(C(=O)Nc3ccc(C(=O)O)cc3OC(C)C)c(O)c2OC(C)C)cc1 | 2 (≈ 2.17 µM) | 4 (≈ 4.34 µM) | 4 (≈ 4.34 µM) | 4 (≈ 4.34 µM) | > 16 |  | 1 (≈ 1.09 µM) |  | 1 (≈ 1.09 µM) |  | 16 (≈ 17.4 µM) | > 16 | > 16 |  |  |  |  | 
O=C(O)c1cn(C2CC2)c2cc(N3CCNCC3)c(F)cc2c1=O [CIPROFLOXACIN] |  | 0.5 (≈ 1.51 µM) |  | 0.125 (≈ 0.377 µM) | 0.06 (≈ 0.181 µM) |  | 2 (≈ 6.04 µM) |  |  |  | 64 (≈ 193 µM) |  | 0.006 (≈ 0.0181 µM) | 128 (≈ 386 µM) | 128 (≈ 386 µM) |  |  | 
